Hits are enriched below; roughly 2% of the tested compounds scored in any of these assays.
VIM-2 inh: inhibitors of Pseudomonas aeruginosa VIM-2 metallo-beta-lactamase; purified VIM-2, nitrocefin hydrolysis, epi-absorbance fluorescence; inhibition, % at 5.6 µM; 290,000 tested, 0.89% active; AID 1527;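 active = inhibition above the mean of all tested compounds plus 3 SD, cutoff set per screening run, cut at about 7.5% in these data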;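 also: red hydrolysis product quenches plate fluorescence so inhibitors raise well fluorescence; 0% = enzyme with DMSO and 100% = DMSO without enzyme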
IMP-1 inh: blocks Pseudomonas aeruginosa IMP-1 metallo-beta-lactamase; purified IMP-1, nitrocefin hydrolysis, epi-absorbance fluorescence; 290,000 tested, 0.45% active; inhibition, % at 5.6 µM;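 active = inhibition above the mean plus 3 SD of all compounds in the same screening run, cut at about 4.5% in these data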;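 also: 0% = IMP-1 with DMSO and 100% = DMSO wells lacking enzyme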
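Assay system: purified recombinant IMP-1 beta-lactamase. Input: IMP-1 0.2 nM before substrate addition. Buffer or medium: Zinc- and detergent-supplemented HEPES buffer, pH 7.1. Schedule: 25 °C, 15 min preincubation, 25 min reaction. Signal: Epi-absorbance fluorescence, 480 nm excitation, 530 nm emission. Evaluation: percent inhibition from optical density relative to buffer-blank wells.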
PvdQ inh: P. aeruginosa PvdQ acylase inhibition; purified PvdQ acylase, fluorescence plate reader; inhibition, % at 10 µM; 340,000 tested, 0.063% active; in the data active = inhibition above about 30%, passing the limit was not always enough;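 also: 0% = vehicle neutral wells and 100% = reference inhibitor wells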
PLCb3 inh: inhibitors of human phospholipase C beta3 | Purified PLC-beta3, fluorogenic substrate, fluorescence | inhibition, % at 12.2 µM | 370,000 tested, 0.18% active | AID 720704;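 also: 0% = median of compound wells on plate and 100% = full blocker control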
PLC-gamma1 inh: blocks human PLC-gamma1 enzyme activity; purified PLC-gamma1, fluorogenic substrate, fluorescence; inhibition, % at 12.2 µM; 370,000 tested, 0.84% active; in the data active = inhibition above about 9.5%
PLCgamma1 ctr: PLC-gamma1 inhibition, counter-screen for PLC-beta3 hits; purified PLC-gamma1, fluorogenic substrate, fluorescence; 3,300 tested, 3.1% active; shares compounds with PLC-gamma1 inh; AID 743258; inhibition, % at 12.3 µM; in the data active = inhibition above about 9.5%
PLCb3 confirm: confirmation of human PLC-beta3 inhibitors | 3,300 tested, 1% active | purified PLC-beta3, fluorogenic substrate fluorescence | shares compounds with PLC-gamma1 inh | AID 743261 | inhibition, % at 12.3 µM
An asterisk follows results filed as active; / = not tested or not shown. Rule as the data show it, unless noted: active = inhibition above about 11%; inactive = the rest.

SMILES	VIM-2 inh	IMP-1 inh	PvdQ inh	PLCb3 inh	PLC-gamma1 inh	PLCgamma1 ctr	PLCb3 confirm
O=C(OCc1cn(Cc2ccc(Cl)cc2)nn1)N1CCOCC1	/	/	/	2.1	1.9	/	/
CN(CCc1ccccn1)C1CCCN(S(=O)(=O)c2ccc(F)c(Cl)c2)C1 (stereo unspecified)	-0.2	-1.1	-1.8	-7.2	10.9*	-4.9	-3.2
CN(Cc1ccccc1)S(=O)(=O)c1cccc(C(=O)OCC2CCCCC2)c1	/	/	/	-1.5	1.1	/	/
C[C@@H]1ON(C)[C@H]2C[C@H]3c4cc(-c5ccc(F)cc5)ccc4CCN3C[C@@H]12	/	/	/	-28.4	-25.4	/	/
O=S(=O)(NCC1COc2ccccc2O1)c1ccc2ccccc2c1 (stereo unspecified)	-3.4	-2.2	7.2	-10.7	2.0	/	/
Cc1cc(=O)n(C)c(=O)n1CCCCCN1CCCC1	-0.1	-7.5	-5.6	7.1	10.8*	3.5	3.8
Cc1ccc(NC(=O)C2=CC(c3cccs3)=NS(=O)(=O)N2C)cc1	-2.5	-2.0	-5.8	-4.7	2.1	/	/
Nc1[nH]c(C(=O)c2ccccc2)c(-c2ccc(O)cc2)c1C(=O)NCCc1c[nH]c2ccccc12	/	/	/	-5.5	-4.9	/	/
Cc1[nH]c2ccccc2c1C(=O)CSC(=S)N1CCCCC1	-1.8	-2.7	-19.8	6.1	15.4*	-2.4	1.8
O=C(/C=C/c1ccc(O)c(O)c1)c1ccc(S(=O)(=O)N2CCCCCC2)cc1	-2.8	-3.2	-13.8	7.0	10.9*	-1.1	-2.3
Fc1ccc(-c2cn3ccccc3n2)cc1	1.6	0.7	24.2	-10.1	-2.1	/	/
O=C1NC(=S)SC1=C1CCCC1	0.1	-1.3	-5.7	3.7	25.6*	16.2*	-2.4
CS(=O)(=O)N1CCN(CC2CC3C=CC2C3)CC1 (stereo unspecified)	-2.3	-2.0	-1.5	-0.8	10.0*	-2.7	-1.3
Cc1cc(=O)[nH]c(SCC(=O)NC2CCCCCC2)n1	/	/	-4.3	-6.9	1.0	/	/
c1ccc(N2CCN(c3ncnc4scc(-c5cccs5)c34)CC2)cc1	-3.0	-1.8	-1.6	-2.2	11.1*	-3.5	0.3
Cc1cccn2c(=O)c3cc(C(=O)NCCN4CCOCC4)c(=N)n(CCc4ccccc4)c3nc12	-0.1	-3.8	-16.0	-360.0	-308.4	/	/
CCCn1cc(S(=O)(=O)CC(=O)N2CCc3ccccc32)c2ccccc21	-1.1	-0.9	4.1	-3.8	-0.1	/	/
CCOC(=O)c1c2c(n(Cc3ccccc3)c1C)C(=O)C(=O)c1ccccc1-2	/	/	-19.1	4.3	17.1*	36.1*	10.7*
S=c1[nH]nc(-c2ccc3ccccc3n2)n1-c1ccccc1Cl	-0.9	-0.9	-9.8	-99.3	-76.5	/	/
CCc1ccc(CNCC(=O)N2CCC3(CC2)OCCO3)s1	/	/	/	0.5	2.4	/	/
O=C(Cn1nc(CNc2ccc(Br)cc2)[n+]2c1CCCCC2)c1ccc([N+](=O)[O-])cc1	-3.7	-4.9	11.1	2.6	9.8*	1.1	3.4
CCC[C@H](/C=C/C(=O)OC(C)(C)C)Sc1ccc(OC)cc1	/	/	/	-0.8	1.9	/	/
CS(=O)(=O)c1nc(-c2ccc(Br)cc2)n[nH]1	-1.4	-1.4	10.7	-6.2	18.2*	14.7*	-3.7
COc1ccc(S(=O)(=O)Nc2ccc(C)cc2)cc1N(C)S(=O)(=O)c1ccc(Cl)cc1	-1.6	-1.8	-6.5	2.6	10.8*	0.4	4.7
CN1CC(O)([C@H](Cc2ccccc2)NC(=O)OC(C)(C)C)OCC1C(=O)NCc1cccc2ccccc12 (stereo partly specified)	/	/	/	-1.3	-0.9	/	/
Cc1nn(-c2ccccc2)c(C)c1/C=N\N1CCN(Cc2ccccc2Cl)CC1	/	/	/	1.7	0.8	/	/
COCCn1c(C)cc(C(=O)COC(=O)c2ccc(Br)o2)c1C	-3.3	1.9	8.3	1.1	10.2*	-8.4	-2.2
Cc1cccc(CSc2nnc(-c3cnccn3)n2C)c1	-0.6	-5.2	-21.0	2.2	12.1*	-0.1	0.4
CCc1c(-c2ccc(Br)cc2)ncn1CCc1ccccc1OC	/	/	/	3.9	1.1	/	/

Source: PubChem (several laboratories)
